{
  "source": "paper PMC8314423",
  "about": "(Journal of medicinal chemistry, 2018)",
  "key": {"[1]": {"target": "SOS1-mediated nucleotide exchange on RAS (Homo sapiens, UniProt Q07889)", "sequence (Q07889 564-1049 limits assumed)": "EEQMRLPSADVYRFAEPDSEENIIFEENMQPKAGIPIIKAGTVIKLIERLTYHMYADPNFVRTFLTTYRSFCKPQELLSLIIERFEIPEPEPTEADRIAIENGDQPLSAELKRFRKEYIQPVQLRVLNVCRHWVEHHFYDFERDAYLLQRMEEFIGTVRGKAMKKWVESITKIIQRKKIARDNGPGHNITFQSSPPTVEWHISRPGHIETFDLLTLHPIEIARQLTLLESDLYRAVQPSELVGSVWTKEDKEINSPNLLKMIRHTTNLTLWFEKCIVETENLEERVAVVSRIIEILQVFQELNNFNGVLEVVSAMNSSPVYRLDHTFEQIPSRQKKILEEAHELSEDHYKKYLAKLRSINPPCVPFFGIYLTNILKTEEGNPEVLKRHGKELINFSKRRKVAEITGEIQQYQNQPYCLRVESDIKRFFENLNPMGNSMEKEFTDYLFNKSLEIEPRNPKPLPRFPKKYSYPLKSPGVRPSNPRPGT", "sequence (P01112 1-166 partner limits assumed)": "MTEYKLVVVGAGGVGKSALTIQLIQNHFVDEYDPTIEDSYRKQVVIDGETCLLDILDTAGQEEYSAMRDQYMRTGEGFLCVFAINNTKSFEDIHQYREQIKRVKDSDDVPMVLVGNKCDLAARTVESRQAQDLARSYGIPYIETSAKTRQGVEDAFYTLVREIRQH", "experiment": "SOS1-mediated nucleotide exchange assay", "assay_type": "biochemical"}, "[2]": {"test_system": "RAS-GTP levels in HeLa cells", "experiment": "RAS-GTP levels in HeLa cells", "assay_type": "cell-based", "conditions": "10 min treatment; for change in RAS-GTP levels: up to 30 μM", "summary_of_the_method": "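HeLa (WT KRAS) cells exposed to test compound for 10 min at concentrations up to 30 μM. RAS-GTP levels were measured together with the accompanying pERK1/2 T202/Y204 levels. EGF (50 ng/mL, 5 min) served as the positive control for pathway stimulation. Data are representative of two independent experiments.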"}},
  "data": [
    {"smiles": "Cc1cc(Cn2c(N3CCNCC3)nc3ccc(Cl)cc32)cc(C)c1F", "note": "[Compound 29, 6-Chloro-1-(4-fluoro-3,5-dimethylbenzyl)-2-(piperazin-1-yl)-1H-benzo[d]imidazole]", "values": [
      {"measurement": "EC50", "setting": "[1]", "value": "< 1000", "unit": "nM"}
    ]},
    {"smiles": "Cc1cc(Cn2c(N3CCNCC3)nc3c(-c4cncnc4C)cc(Cl)cc32)cc(C)c1F", "note": "[Compound 55, 6-Chloro-1-(4-fluoro-3,5-dimethylbenzyl)-4-(4-methylpyrimidin-5-yl)-2-(piperazin-1-yl)-1H-benzo[d]imidazole]", "values": [
      {"measurement": "change in RAS-GTP levels", "setting": "[2]", "value": "only modest increases in RAS-GTP levels"}
    ]},
    {"smiles": "Cc1cc(Cn2c(N3CC4(CNC4)C3)nc3c(N4CCN(C)CC4)cc(Cl)cc32)cc(C)c1F", "note": "[Compound 64, 6-Chloro-1-(4-fluoro-3,5-dimethylbenzyl)-4-(4-methylpiperazin-1-yl)-2-(2,6-diazaspiro[3.3]heptan-2-yl)-1H-benzo[d]imidazole]", "values": [
      {"measurement": "lowest concentration inducing small increases in RAS-GTP", "setting": "[2]", "value": 0.3, "unit": "µM"},
      {"measurement": "change in RAS-GTP levels", "setting": "[2]", "value": "substantial increases in RAS-GTP levels at 10–30 μM"}
    ]},
    {"smiles": "Cc1ncncc1-c1cc(Cl)cc2c1nc(N1CC3(CNC3)C1)n2Cc1ccc(F)cc1", "note": "[Compound 61, 6-Chloro-1-(4-fluorobenzyl)-4-(4-methylpyrimidin-5-yl)-2-(2,6-diazaspiro[3.3]heptan-2-yl)-1H-benzo[d]imidazole]", "values": [
      {"measurement": "change in RAS-GTP levels", "setting": "[2]", "value": "only modest increases in RAS-GTP levels"}
    ]},
    {"smiles": "Cc1cc2ncn(Cc3ccc(F)c(Cl)c3)c2cc1C", "note": "[Compound 4, 1-(3-Chloro-4-fluorobenzyl)-5,6-dimethyl-1H-benzo[d]imidazole]", "values": [
      {"measurement": "nucleotide exchange activation", "setting": "[1]; in words", "value": "negligible nucleotide exchange activation"}
    ]},
    {"smiles": "Cc1cc(Cn2c(N3CCNCC3)nc3c(N4CCN(C)CC4)cc(Cl)cc32)cc(C)c1F", "note": "[Compound 42, 6-Chloro-1-(4-fluoro-3,5-dimethylbenzyl)-4-(4-methylpiperazin-1-yl)-2-(piperazin-1-yl)-1H-benzo[d]imidazole]", "values": [
      {"measurement": "lowest concentration inducing small increases in RAS-GTP", "setting": "[2]", "value": 0.3, "unit": "µM"},
      {"measurement": "change in RAS-GTP levels", "setting": "[2]", "value": "substantial increases in RAS-GTP levels at 10–30 μM"}
    ]},
    {"smiles": "Cc1cc(Cn2c(N3CC4(CNC4)C3)nc3c(-c4cncnc4C)cc(Cl)cc32)cc(C)c1F", "note": "[Compound 60, 6-Chloro-1-(4-fluoro-3,5-dimethylbenzyl)-4-(4-methylpyrimidin-5-yl)-2-(2,6-diazaspiro[3.3]heptan-2-yl)-1H-benzo[d]imidazole]", "values": [
      {"measurement": "change in RAS-GTP levels", "setting": "[2]", "value": "only modest increases in RAS-GTP levels"}
    ]}
  ]
}
